This is an account of results in ChEMBL document CHEMBL4229456, “Salicylic Acid Derivatives Inhibit Oxalate Production in Mouse Hepatocytes with Primary Hyperoxaluria Type 1” (J Med Chem, 2018).

Series [1] deals with T1, 2-Hydroxyacid oxidase 1 (Mus musculus) (UniProt Q9WU19).
T1 sequence (whole entry): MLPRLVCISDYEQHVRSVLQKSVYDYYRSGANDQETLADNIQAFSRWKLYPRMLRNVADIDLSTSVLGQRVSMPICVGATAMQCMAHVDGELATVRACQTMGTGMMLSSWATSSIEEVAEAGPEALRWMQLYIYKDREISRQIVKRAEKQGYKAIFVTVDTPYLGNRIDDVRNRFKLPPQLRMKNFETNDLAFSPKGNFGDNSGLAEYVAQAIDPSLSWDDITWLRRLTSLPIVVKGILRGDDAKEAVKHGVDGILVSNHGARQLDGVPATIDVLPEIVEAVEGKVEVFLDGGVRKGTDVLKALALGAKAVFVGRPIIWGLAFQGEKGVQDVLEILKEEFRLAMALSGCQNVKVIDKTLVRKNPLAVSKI
As to the kind of experiment: Potency index, ratio of EC50 for CCPST to EC50 for test compound for inhibition of glycolate oxidase in C57BL/6 Agxt1-/- mouse hepatocytes using glycolate as substrate assessed as reduction in oxalate production after 24 to 72 hrs. In kind it is cell-based.

Series [2] addresses T2, 2-Hydroxyacid oxidase 1 (Mus musculus, UniProt Q9WU19).
T2 sequence (Q9WU19 whole entry): T1 sequence (whole entry)
As to the kind of experiment: Inhibition of glycolate oxidase in C57BL/6 Agxt1-/- mouse hepatocytes using glycolate as substrate assessed as reduction in oxalate production after 48 hrs. Type of series: cell-based. The method in brief:
(§1)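 Agxt1-/- hepatocytes from male C57BL/6 mice, 3.0x10^5 cells/well, in Williams E with 5% FBS and insulin/hydrocortisone. After 5 h, switched to serum-free medium and treated across a dose range with 5 mM glycolate. Medium harvested at 24, 48 and 72 h; oxalate measured by oxalate oxidase/HRP kit (MBTH/DMAB dye, 595 nm). EC50 from nonlinear regression of log concentration.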

Series [3] is described as follows: Drug metabolism in mouse liver microsomes assessed as metabolite formation at 2 uM in presence of NADPH after 60 mins by LC-HRMS method. In kind it is ADME, microsome. The settings on record: 1 h. In general terms: Liver microsomes are vesicles of endoplasmic reticulum, rich in cytochrome P450 enzymes.
Series [4] can be described thus: Activity against horseradish peroxidase by oxalate detection based assay.
The target of series [5] is T1, 2-Hydroxyacid oxidase 1 (Mus musculus). The series can be described thus: Inhibition of glycolate oxidase in C57BL/6 Agxt1-/- mouse hepatocytes using glycolate as substrate assessed as reduction in oxalate production at 5 uM after 72 hrs post treatment. In kind it is cell-based. The method in brief: (§2)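 Agxt1-/- primary hepatocytes (3.0x10^5 cells/well), serum-free Williams E with 5 mM glycolate, treated at the stated concentrations. Medium oxalate quantified at the stated time by oxalate oxidase kit (H2O2/HRP, MBTH and DMAB, 595 nm) and expressed relative to control.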

Series [6] deals with T2, 2-Hydroxyacid oxidase 1. As to the kind of experiment: Inhibition of glycolate oxidase in C57BL/6 Agxt1-/- mouse hepatocytes using glycolate as substrate assessed as reduction in oxalate production after 24 hrs. In kind it is cell-based. In a few lines: as §1
Series [7] relates to Hepatocyte. The series can be described thus: Cytotoxicity against C57BL/6 Agxt1-/- mouse hepatocytes at 80 uM after 24 to 48 hrs by Celltiter reagent based assay. Type of series: cell-based. The method in brief: (§3)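 Agxt1-/- hepatocytes (male C57BL/6, collagenase perfusion) seeded at 1.0x10^4 cells/well in 96-well plates and given the same compound concentrations as the 6-well oxalate cultures. At each time point, CellTiter 96 AQueous One reagent was added and incubated 2 h at 37°C, 5% CO2, with absorbance read at 493 nm.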

A short description of series [8]: Half life in mouse liver microsomes at 2 uM in presence of NADPH by LC-HRMS method. In kind it is ADME, microsome.
The next series concerns Armoracia rusticana. As to the kind of experiment: Inhibition of horseradish peroxidase at 20 uM after 1 min by sulfonated-DCIP dye based assay. In a few lines: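 HRP counter-screen without mGO or glycolate: H2O2 (10 µL of 1:10 000) with HRP, sulfonated DCIP and 4-aminoantipyrine under mGO assay conditions, compound added from 1 mM DMSO stock. Absorbance read at 515 nm after 1 min, compared with an H2O2 standard curve. Run in duplicate.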

For series [9], the target named is T1, 2-Hydroxyacid oxidase 1 (Mus musculus). As to the kind of experiment: Inhibition of glycolate oxidase in C57BL/6 Agxt1-/- mouse hepatocytes using glycolate as substrate assessed as reduction in oxalate production at 2.5 uM after 24 hrs post treatment relative to control. In kind it is cell-based. In a few lines:
as §2

For series [10] the target is unchanged. As to the kind of experiment: Inhibition of glycolate oxidase in C57BL/6 Agxt1-/- mouse hepatocytes using glycolate as substrate assessed as relative oxalate level at 10 uM after 24 hrs. Type of series: cell-based. The method in brief: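 Primary Agxt1-/- mouse hepatocytes in 6-well plates, serum-free Williams E with 5 mM glycolate, treated with 10 µM compound. Excreted oxalate measured 24 h later by oxalate oxidase–HRP colorimetric kit (595 nm) and expressed relative to untreated control. Mean ± SD, n = 3, one-way ANOVA.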

For series [11], the target named is T2, 2-Hydroxyacid oxidase 1. The series can be described thus: Inhibition of glycolate oxidase in C57BL/6 Agxt1-/- mouse hepatocytes using glycolate as substrate assessed as reduction in oxalate production after 72 hrs. Type of series: cell-based. In a few lines: as §1
For series [12], the target named is T1, 2-Hydroxyacid oxidase 1 (Mus musculus). As to the kind of experiment: Potency index, ratio of EC50 for CCPST to EC50 for test compound for inhibition of glycolate oxidase in C57BL/6 Agxt1-/- mouse hepatocytes using glycolate as substrate assessed as reduction in oxalate production after 24 hrs. In kind it is cell-based.
The target is the same in series [13]. The series can be described thus: Inhibition of glycolate oxidase in C57BL/6 Agxt1-/- mouse hepatocytes using glycolate as substrate assessed as reduction in oxalate production at 6.25 uM after 24 hrs post treatment relative to control. In kind it is cell-based. In a few lines:
as §2

Series [14] has the same target. As to the kind of experiment: Inhibition of glycolate oxidase in C57BL/6 Agxt1-/- mouse hepatocytes using glycolate as substrate assessed as reduction in oxalate production at 12.5 uM after 24 hrs post treatment relative to control. Type of series: cell-based. The method in brief:
as §2

Series [15] deals with T2, 2-Hydroxyacid oxidase 1. The series can be described thus: Inhibition of mouse recombinant glycolate oxidase expressed in Escherichia coli using glycolate as substrate by Dixon plot and Cornish-Bowden plot analysis. The method in brief:
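Recombinant mGO held at constant enzyme concentration and tested with increasing inhibitor at several glycolate concentrations in the HRP/DCIP 515 nm assay. Inhibition type read from Cornish-Bowden and Dixon plots; Ki taken as the intersection of the lines.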

Series [16] deals with T1, 2-Hydroxyacid oxidase 1 (Mus musculus). As to the kind of experiment: Inhibition of glycolate oxidase in C57BL/6 Agxt1-/- mouse hepatocytes using glycolate as substrate assessed as reduction in oxalate production at 12.5 uM after 48 hrs post treatment relative to control. Type of series: cell-based. In a few lines:
as §2

The test system of series [17] is Hepatocyte. The series can be described thus: Cytotoxicity against C57BL/6 Agxt1-/- mouse hepatocytes after 24 to 48 hrs by Celltiter reagent based assay. Type of series: cell-based. The method in brief: as §3
For series [18], the target named is T2, 2-Hydroxyacid oxidase 1. As to the kind of experiment: Inhibition of mouse recombinant glycolate oxidase expressed in Escherichia coli using glycolate as substrate by sulfonated DCIP dye-based assay. The method in brief: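 Purified recombinant mGO (10 µL at 0.1 µg/µL) with saturating glycolate (22.2 mM) in 50 mM potassium phosphate pH 7. Compound at 0.2 µM–0.2 mM; H2O2 detected by HRP-coupled sulfonated DCIP/4-aminoantipyrine dye at 515 nm. IC50 from nonlinear dose-response fitting.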

The target of series [19] is T1, 2-Hydroxyacid oxidase 1 (Mus musculus). As to the kind of experiment: Inhibition of mouse recombinant glycolate oxidase expressed in Escherichia coli at 25 uM using glycolate as substrate after 1 min by sulfonated DCIP dye-based assay relative to control.

The structures appear in SMILES notation. The source made the active and inactive calls. The rule behind the calls is not given here.

Consider `O=C(O)c1cc(-c2ccco2)ccc1O`, for which the Ratio EC50 in [1] amounted to 7. Also, the 50% effective concentration (EC50) (in general, the concentration at which the effect is half-maximal) stood at 7.88 µM on 2-Hydroxyacid oxidase 1 [2], 18 µM in series [4], 3.59 µM at 2-Hydroxyacid oxidase 1 [6] and 9.2 µM on 2-Hydroxyacid oxidase 1 [11]. Moreover, in series [3], the Drug metabolism entry is on record as “Metabolite_Notdetected”. The inhibition (usually the relative decrease from the control value, in per cent) in series [5] is “Active”. The Activity entry with Hepatocyte [7] is “Toxic”. Further, the half-life (usually how long it takes for the measured level to halve) at 2 µM in [8] was 61.9 min. Besides, the inhibition turned out to be 12.6% in the series with Armoracia rusticana and 26.5% in series [9]. In [10], the fold change (FC) turned out to be 0.
`O=Cc1ccc(-c2ccc(O)c(C(=O)O)c2)o1`: the Ratio EC50 in series [12] came to 5; in series [1] it was 7. Besides, the EC50 on 2-Hydroxyacid oxidase 1 [2] was 8.36 µM; on 2-Hydroxyacid oxidase 1 [6] it was 3.45 µM; on 2-Hydroxyacid oxidase 1 [11] it was 11.2 µM. The inhibition is 67.3% in series [13], 106% in [14], 62.3% in [16] and 42.7% in [19]. The inhibition constant Ki – broadly, a dissociation constant, usually derived from enzyme kinetics or from competition with a known ligand – on 2-Hydroxyacid oxidase 1 [15] was determined as 47.2 µM. For the same molecule, the half-life at 2 µM in series [8] stood at 13.3 min. In addition, the Activity entry in the series on Hepatocyte [17] was “Non-Toxic”. In [10], the fold change (FC) was 0. In addition, the concentration for half-maximal inhibition (IC50) (usually the concentration at which inhibition is half-maximal) at 2-Hydroxyacid oxidase 1 [18] amounted to 38.2 µM.
